In ChEMBL document CHEMBL1122781, “[(Aminomethyl)aryloxy]acetic acid esters. A new class of high-ceiling diuretics. 1. Effects of nitrogen and aromatic nuclear substitution” (J Med Chem, 1984):

Key:
Canis familiaris [1] = assay: Diuretic activity was evaluated by measuring amount of Na+ during 0-6 hr in urine of normotensive saline loaded dogs at 0.1 mg/kg, po; type: ADME, organism-based, Canis lupus familiaris; parameters: dose 0.1 mg/kg, route oral; conditions: dog, in vivo
How it was run: (§1)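 Conscious dogs, each given a single oral dose per experiment, with at least two dogs per dose. Urine volume is measured; aliquots are centrifuged and chilled. Heparinized venous blood (4 mL) is drawn at each urine collection. Urine and plasma are analyzed for Na+, K+, Cl−, urate and glucose. Result is mean Na+ excretion in mequiv kg−1 (6 h)−1.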

Rattus norvegicus [2] = assay: Diuretic activity was evaluated by measuring amount of Cl- during 0-6 h in urine of normotensive saline loaded rats at 30.0 mg/kg, po; type: ADME, organism-based; parameters: dose 30 mg/kg, route oral; conditions: in vivo
How it was run: (§2)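 Male Sprague–Dawley rats (275–375 g), fed and watered ad libitum before testing but not during it, eight per group. Compound in 0.2% methylcellulose/water given orally at 2 mL/kg, immediately followed by a 0.9% saline load equal to 5% of body weight. Rats were kept in individual metabolism cages. Urine was sampled at 2, 6 and 24 h for volume, Na+, K+, Cl−, uric acid and osmolality.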

[3] = Diuretic activity was evaluated by measuring amount of Na+ during 0-6 hr in urine of normotensive […] monkey at 1 mg/kg, po; type: ADME, organism-based; parameters: dose 1 mg/kg, route oral; conditions: simiiformes, in vivo
How it was run: (§3)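 Male and female cynomolgus monkeys, fasted 16–18 h with water until dosing, six per dose. Compound or vehicle is given through a nasogastric tube, then a 50 mL/kg water load. No food or water for 6 h in metabolism cages. Urine is collected at 0–1, 1–2, 2–4 and 4–6 h and analyzed for electrolytes, uric acid and glucose.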

Canis familiaris [4] = assay: Diuretic activity was evaluated by measuring amount of Cl- during 0-6 h in urine of normotensive saline loaded dogs at 10.0 mg/kg, po; type: ADME, organism-based, Canis lupus familiaris; parameters: dose 10 mg/kg, route oral; conditions: dog, in vivo
How it was run: (§4)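 Conscious female dogs, each given one oral dose per experiment. Urine and heparinized venous plasma were taken at each collection time. Urine was centrifuged and chilled, and plasma was separated within 30 min. Both were assayed for Na+, K+, Cl−, urate and glucose. Results are mean excretion in mequiv kg−1 (6 h)−1, with at least two dogs per dose.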

Rattus norvegicus [5] = assay: Diuretic activity was evaluated by measuring amount of Na+ during 0-6 hr in urine of normotensive saline loaded rats at 1.0mg/kg, po; type: ADME, organism-based; conditions: in vivo, 1 mg/kg
How it was run: (§5)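 Male normotensive Sprague–Dawley rats (275–375 g), eight per group. Test compound or vehicle (0.2% methylcellulose in water, 2 mL/kg) is given by mouth, followed at once by a 0.9% saline load equal to 5% of body weight. Rats are housed in metabolism cages without food or water. Urine is collected at 2, 6 and 24 h and assayed for Na+, K+, Cl−, uric acid and osmolality.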

Rattus norvegicus [6] = assay: Diuretic activity was evaluated by measuring amount of Cl- during 0-6 hr in urine of normotensive saline loaded rats at 10.0mg/kg, po; type: ADME, organism-based; conditions: in vivo, 10 mg/kg; how it was run: as §2
Rattus norvegicus [7] = assay: Diuretic activity was evaluated by measuring amount of Cl- during 0-6 hr in urine of normotensive saline loaded rats at 0.1 mg/kg, po; type: ADME, organism-based; parameters: dose 0.1 mg/kg, route oral; conditions: in vivo; how it was run: as §2
[8] = Diuretic activity was evaluated by measuring amount of K+ during 0-6 h in urine of […] at 10 mg/kg, po; type: ADME, organism-based; parameters: dose 10 mg/kg, route oral; conditions: simiiformes, in vivo
How it was run: (§6)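 Male and female cynomolgus monkeys, fasted 16–18 h with water until dosing, six per dose. Compound or vehicle was given by pediatric nasogastric tube, followed at once by a 50 mL/kg water load. Monkeys were kept in metabolism cages without food or water for 6 h. Urine was collected at 0–1, 1–2, 2–4 and 4–6 h, and volume, electrolytes, uric acid and glucose were measured.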

Rattus norvegicus [9] = assay: Diuretic activity was evaluated by measuring amount of K+ during 0-6 hr in urine of normotensive saline loaded rats at 0.3mg/kg, po; type: ADME, organism-based; conditions: in vivo; how it was run: as §2
[10] = Diuretic activity was evaluated by measuring amount of Cl- during 0-6 hr in urine of normotensive […] monkey at 1 mg/kg, po; type: ADME, organism-based; parameters: dose 1 mg/kg, route oral; conditions: simiiformes, in vivo; how it was run: as §6
Rattus norvegicus [11] = assay: Diuretic activity was evaluated by measuring amount of Cl- during 0-6 hr in urine of normotensive saline loaded rats at 0.3mg/kg, po; type: ADME, organism-based; conditions: in vivo; how it was run: as §2
Rattus norvegicus [12] = assay: Oral dose necessary to produce an excretion of 2 mequiv of Na+/kg in the rat urine in the 4-h period after peroral administration; type: ADME, organism-based; conditions: in vivo
Rattus norvegicus [13] = assay: Percent change of arterial blood pressure in spontaneously hypertensive rats at the dose of 10 mg/kg (p.o.) after 6 hr (control BP(mm Hg)=219); type: functional; conditions: route oral
Rattus norvegicus [14] = assay: Diuretic activity was evaluated by measuring amount of K+ during 0-6 h in urine of normotensive saline loaded rats at 100.0 mg/kg, po; type: ADME, organism-based; parameters: dose 100 mg/kg, route oral; conditions: in vivo; how it was run: as §2
Rattus norvegicus [15] = assay: Percent change of arterial blood pressure in spontaneously hypertensive rats at the dose of 10 mg/kg (p.o.) after […] (control BP(mm Hg)=219); type: functional; conditions: route oral
Rattus norvegicus [16] = assay: Diuretic activity was evaluated by measuring amount of K+ during 0-6 hr in urine of normotensive saline loaded rats at 10.0mg/kg, po; type: ADME, organism-based; conditions: in vivo, 10 mg/kg; how it was run: as §2
Rattus norvegicus [17] = assay: Diuretic activity was evaluated by measuring amount of Na+ during 0-6 h in urine of normotensive saline loaded rats at 100.0 mg/kg, po; type: ADME, organism-based; parameters: dose 100 mg/kg, route oral; conditions: in vivo; how it was run: as §5
[18] = Diuretic activity was evaluated by measuring amount of Cl- during 0-6 h in urine of […] monkey at 30 mg/kg, po; type: ADME, organism-based; parameters: dose 30 mg/kg, route oral; conditions: simiiformes, in vivo; how it was run: as §6
Rattus norvegicus [19] = assay: Percent change of arterial blood pressure in spontaneously hypertensive rats at the dose of 10 mg/kg (p.o.) after 24 hr (control BP(mm Hg)=219); type: functional; conditions: route oral
Canis familiaris [20] = assay: Diuretic activity was evaluated by measuring amount of Na+ during 0-6 h in urine of normotensive saline loaded dogs at 0.3 mg/kg, po; type: ADME, organism-based, Canis lupus familiaris; parameters: dose 0.3 mg/kg, route oral; conditions: dog, in vivo; how it was run: as §1
Canis familiaris [21] = assay: Diuretic activity was evaluated by measuring amount of Cl- during 0-6 hr in urine of normotensive saline loaded dogs at 0.1 mg/kg, po; type: ADME, organism-based, Canis lupus familiaris; parameters: dose 0.1 mg/kg, route oral; conditions: dog, in vivo; how it was run: as §4
Canis familiaris [22] = assay: Diuretic activity was evaluated by measuring amount of Na+ during 0-6 h in urine of normotensive saline loaded dogs at 1.0 mg/kg, po; type: ADME, organism-based, Canis lupus familiaris; parameters: dose 1 mg/kg, route oral; conditions: dog, in vivo; how it was run: as §1
[23] = Diuretic activity was evaluated by measuring amount of Na+ during 0-6 hr in urine of normotensive […] monkey at 10mg/kg, po; type: ADME, organism-based; conditions: simiiformes, in vivo; how it was run: as §3
[24] = Diuretic activity was evaluated by measuring amount of K+ during 0-6 hr in urine of normotensive […] monkey at 30mg/kg, po; type: ADME, organism-based; conditions: simiiformes, in vivo; how it was run: as §6
Canis familiaris [25] = assay: Diuretic activity was evaluated by measuring amount of Cl- during 0-6 hr in urine of normotensive saline loaded dogs at 0.03mg/kg, po; type: ADME, organism-based, Canis lupus familiaris; conditions: dog, in vivo; how it was run: as §4
Canis familiaris [26] = assay: Diuretic activity was evaluated by measuring amount of Na+ during 0-6 h in urine of normotensive saline loaded dogs at 10.0mg/kg, po; type: ADME, organism-based, Canis lupus familiaris; conditions: dog, in vivo, 10 mg/kg; how it was run: as §1
[27] = Diuretic activity was evaluated by measuring amount of Na+ during 0-6 hr in urine of normotensive […] monkey at 30mg/kg, po; type: ADME, organism-based; conditions: simiiformes, in vivo; how it was run: as §3
Rattus norvegicus [28] = assay: Percent change of arterial blood pressure in spontaneously hypertensive rats at the dose of 3 mg/kg (p.o.) after 6 hr (control BP(mm Hg)=221); type: functional; conditions: route oral
Canis familiaris [29] = assay: Diuretic activity was evaluated by measuring amount of K+ during 0-6 hr in urine of normotensive saline loaded dogs at 10.0mg/kg, po; type: ADME, organism-based, Canis lupus familiaris; conditions: dog, in vivo, 10 mg/kg; how it was run: as §4

Diuretic activity (Canis familiaris [1]): 0.7 m equiv kg-1 | Diuretic activity (Rattus norvegicus [2]): 17.4 m equiv kg-1 | Diuretic activity [3]: 2.7 m equiv kg-1 | Diuretic activity (Canis familiaris [4]): 7 m equiv kg-1 | Diuretic activity (Rattus norvegicus [5]): 12.8 m equiv kg-1 | Diuretic activity (Rattus norvegicus [6]): 16.4 m equiv kg-1 | Diuretic activity (Rattus norvegicus [7]): 8.1 m equiv kg-1 | Diuretic activity [8]: 1.3 m equiv kg-1 | Diuretic activity (Rattus norvegicus [9]): 2.7 m equiv kg-1 | Diuretic activity [10]: 2.7 m equiv kg-1 | Diuretic activity (Rattus norvegicus [11]): 11.3 m equiv kg-1 | ED2 (Rattus norvegicus [12]): 3 mg/kg | Diuretic activity (Rattus norvegicus [14]): 3.6 m equiv kg-1 | Diuretic activity (Rattus norvegicus [16]): 3.3 m equiv kg-1 | Diuretic activity (Rattus norvegicus [17]): 13.8 m equiv kg-1 | Diuretic activity [18]: 6.9 m equiv kg-1 | Diuretic activity (Canis familiaris [20]): 2.7 m equiv kg-1 | Diuretic activity (Canis familiaris [21]): 1 m equiv kg-1 | Diuretic activity (Canis familiaris [22]): 5 m equiv kg-1 | Diuretic activity [23]: 6.6 m equiv kg-1 | Diuretic activity [24]: 1.5 m equiv kg-1 | Diuretic activity (Canis familiaris [25]): 0.5 m equiv kg-1 | Diuretic activity (Canis familiaris [26]): 6.3 m equiv kg-1 | Diuretic activity [27]: 6.4 m equiv kg-1 | Diuretic activity (Canis familiaris [29]): 1.7 m equiv kg-1
Compound: CCOC(=O)COc1ccc(C(=O)c2ccc(O)c(CN)c2)c(Cl)c1Cl.Cl
Change (Rattus norvegicus [13]): -24% | Change (Rattus norvegicus [15]): -31% | Change (Rattus norvegicus [19]): -19% | Change (Rattus norvegicus [28]): -13%
